Bioassay records (PubChem BioAssay)
ERa SRC1 pot = ER-alpha (human) coactivator binding potentiation; P03372; TR-FRET ERalpha-LBD/SRC-Cy5 coactivator binding, 2 h; 100 = basal binding, no effect; coactivator binding (% of control), % at 25.6 µM; hit rate 1.3% among 86,000; AID 639; in the data active means activity above about 200%;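 further: binding measured in presence of low estradiol as agonist stimulus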
HUVEC prolif 384 = inhibitors of human endothelial cell proliferation. hit rate 1.1% among 86,000. viability, % at 10 µM (by protocol). HUVEC proliferation, CellTiter-Glo luminescence, 72 h; hits give low values. AID 648;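 active means viability at or below 30%; inactive means viability above 30%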
H69AR inhibit = blocks growth of human H69AR lung tumor cells; H69AR lung tumor viability, ATP luminescence, 72 h; hits give low values; viability, % at 10 µM; hit rate 6% among 85,000; AID 598;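 active means viability at or below 40%; inactive means viability above 40%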;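 further: multidrug resistant small cell line overexpressing MRP-1 efflux transporter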
ERb coact inh = ER-beta (human) coactivator binding inhibition | Q92731 | TR-FRET ER-beta LBD / SRC1-Cy5 peptide binding; receptor agonist-loaded with 1 µM estradiol | inhibition, % at 25.6 µM | hit rate 1.3% among 86,000;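 active means compounds whose percent inhibition of the receptor-coactivator binding signal exceeds about 50% in the single-dose screen, limit read from the data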
Target sequence (Q92731 whole entry, looked up, the tested form may be a part): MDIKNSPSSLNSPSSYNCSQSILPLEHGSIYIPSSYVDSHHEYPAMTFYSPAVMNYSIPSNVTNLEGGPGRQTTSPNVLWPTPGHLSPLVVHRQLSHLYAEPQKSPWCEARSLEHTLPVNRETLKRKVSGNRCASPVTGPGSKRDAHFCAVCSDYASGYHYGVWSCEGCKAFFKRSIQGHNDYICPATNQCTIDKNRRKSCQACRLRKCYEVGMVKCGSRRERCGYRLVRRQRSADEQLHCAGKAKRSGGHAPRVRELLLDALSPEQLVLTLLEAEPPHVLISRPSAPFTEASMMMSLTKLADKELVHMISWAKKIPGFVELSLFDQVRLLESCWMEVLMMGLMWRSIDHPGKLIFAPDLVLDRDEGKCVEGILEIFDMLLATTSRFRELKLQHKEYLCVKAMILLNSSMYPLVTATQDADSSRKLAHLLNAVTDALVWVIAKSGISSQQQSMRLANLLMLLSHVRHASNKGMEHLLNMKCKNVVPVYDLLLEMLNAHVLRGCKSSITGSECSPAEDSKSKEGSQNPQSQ
Lung fibro prol = blocks proliferation of human lung fibroblasts; LL 47 human lung fibroblast viability, ATP luminescence; hits give low values; viability, % at 10 µM; hit rate 1.1% among 85,000;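 active means viability at or below 50% in the single dose screen; inactive means viability above 50%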;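 further: compound exposure lasted 72 h before the ATP readout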
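Benchmarks: Cell-only wells, no compound | Test system: LL 47 human lung fibroblasts, passage 12 or lower | Input: 1,150 cells/well | Measured by: CellTiter-Glo luminescence measuring cellular ATP | Medium: IMEM, 15% FBS supplement | Schedule: Overnight attachment after seeding, then 72 h compound exposure at 37 °C | Doses: Compound addition at 0.1% DMSO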
ERa coact inh = blocks coactivator binding to human estrogen receptor alpha; TR-FRET ER-alpha LBD / SRC-1 peptide, estradiol-bound; P03372; hit rate 1.7% among 86,000; inhibition, % at 25.6 µM; in the data active means inhibition above about 50%
Numbers stand for hits; . = inactive; / = not tested or not shown; [ ] = remark or other dose. Compounds with a hit are over-represented: about 9.2% of the library has one in this group of screens.

SMILES | ERa SRC1 pot | HUVEC prolif 384 | H69AR inhibit | ERb coact inh | Lung fibro prol | ERa coact inh
Cc1cc(S(=O)(=O)N2CCC(NC(=O)C34CC5CC(CC(C5)C3)C4)CC2)ccc1-n1cnnn1 | . | . | . | . | . | .
CCn1c(SCC(=O)N2CCOCC2)nc2sc3c(c2c1=O)CCCC3 | . | . | 39 | . | . | .
Cc1c(C(=O)OCC(=O)c2ccc3c(c2)OCCO3)oc2ccccc12 | . | . | . | . | . | .
COc1cc(OC)cc(-c2nc(-c3cc4cc(C)ccc4nc3OC)no2)c1 | . | . | . | . | . | .
CCOC(=O)CN(C(=O)Cn1nnc(-c2ccc(OC)cc2)n1)C(C(=O)NC1CCCC1)c1ccc(F)cc1 (configuration not stated) | . | . | . | . | . | .
O=C(CCCN1C(=O)c2cccc3cccc(c23)C1=O)N1CCc2ccccc2C1 | . | . | . | . | . | .
COC(=O)c1ccc2c(=O)n(CCCCCC(=O)NCc3ccccn3)c(=O)[nH]c2c1 | . | . | . | . | . | .
COc1cccc2cc(-c3nc(-c4cccs4)cs3)c(=O)oc12 | . | . | . | . | . | 50[fluorescence artefact?]
C=CCn1c(SCCC(=O)O)nnc1-c1cccs1 | . | . | . | . | . | .
Cc1nc(NC(=O)CSc2nc3cccnc3n2C2CCCCC2)sc1C | . | . | 28.9 | . | 14.0 | .
CN1CCN(S(=O)(=O)c2ccc(NC(=O)c3ccc(Br)s3)cc2)CC1 | . | . | . | . | . | .
CC(C)(C)NC(=O)NC(=O)CSc1nnc(COc2ccccc2Cl)o1 | . | . | . | . | . | .
O=C(CSc1nnc(-c2cccnc2)n1-c1ccccc1)Nc1ccc2c(c1)OCO2 | . | . | 35 | 57 | . | .
C1CCN(c2nc(N3CCCCC3)nc(N3CCNCC3)n2)CC1 | . | . | 0.4 | . | . | .
Cc1ccccc1N1C(=O)N(c2cccc(C(F)(F)F)c2)C2CS(=O)(=O)CC21 (configuration not stated) | . | . | . | . | . | .
NC(=O)c1ccccc1N/C=C/C(=O)c1ccc(Cl)cc1 | . | . | . | . | . | .
CC(NC(=O)c1cccnc1)c1ccc2c(c1)OCO2 (configuration not stated) | . | . | . | . | . | .
COc1cc(-c2noc(CCCC(=O)NC3CCCCC3)n2)cc(OC)c1OC | . | . | . | . | . | .
O=C(CSc1nnc(-c2ccco2)n1Cc1ccccc1)NC(=O)NCc1ccccc1 | . | . | . | . | . | .
O=C(NC1CCCCC1)N1CCCC(c2nc(-c3cccs3)no2)C1 (configuration not stated) | . | . | . | . | . | .
O=C(Cn1cc2c(n1)CCCCC2)NCc1cccs1 | . | . | . | . | . | .
COc1cc2c3nnc(-c4ccc(F)cc4)c-3cn(Cc3ccccc3)c2cc1OC | 424.1[fluorescence artefact?] | 1.8 | 1.5 | . | 2.7 | .
N=c1c2c(-c3ccccc3)c(-c3ccccc3)n(Cc3ccco3)c2ncn1CCN1CCOCC1 | . | 18 | 36 | . | 47 | .
Cc1cc(C)n(CC(O)COc2ccccc2)n1 (configuration not stated) | . | . | . | . | . | 53.0
CCCOc1ccc(-c2nnc(-c3cccs3)o2)cc1 | 215.3[fluorescence artefact?] | . | . | . | . | .
SMILES | ERa SRC1 pot | HUVEC prolif 384 | H69AR inhibit | ERb coact inh | Lung fibro prol | ERa coact inh
CC(C)Oc1ccccc1C1CC(=O)Nc2c1c(=O)n(C)c(=O)n2C (configuration not stated) | . | . | . | . | . | .
Brc1ccc(-c2csc(NNC3=NCCCCC3)n2)cc1 | . | . | . | . | 48 | .
CCOC(=O)c1c(C)[nH]c(C(C)=O)c1C | . | . | . | . | . | .
O=C(c1ccccc1)c1ccc(C(=O)N2CCN(c3ccc(F)cc3)CC2)o1 | . | . | . | . | . | .
Cn1cccc1Cc1nnc(SCC(=O)Nc2nc3ccccc3s2)n1CCc1ccccc1 | . | . | 5.4 | . | . | .
O=C(CSC1=NCCN1)NC12CC3CC(CC(C3)C1)C2 | . | . | 16 | . | . | .
CN1CCC(OC(=O)COc2ccc(C(C)(C)C)cc2)CC1 | . | . | . | . | . | .
CCOc1cc(-c2c(C#N)c(N)nc3c2CCCC3)ccc1O | . | . | . | . | . | .
CCOC(=O)c1ccc(NC(=O)CN2C(=O)CCC2=O)cc1 | . | . | . | . | . | .
Cc1cccc(-n2c(SCC(=O)Nc3ccc4c(c3)OCO4)nnc2-c2ccoc2C)c1 | . | . | 9.2 | . | . | .
COC(=O)C1CCN(C(=O)c2c(-c3ccccc3Cl)noc2C)CC1 | . | . | . | . | . | .
CC1=CC(=O)C=C(C)C1=NOS(=O)(=O)c1ccccc1 | . | 1.1 | 0.7 | . | 1.4 | .
CCOC(=O)c1cc(=O)cc(C(=O)OCC)o1 | . | . | . | . | / | .
COc1ccc(-n2c(SCc3nnc(-c4ccccc4)o3)nnc2-c2ccccc2)cc1 | . | . | . | . | . | .
COc1ccc(OC)c(NS(=O)(=O)c2ccc(NC(=O)C3COc4ccccc4O3)cc2)c1 (configuration not stated) | . | . | . | . | . | .
CC(Nc1cc(=O)n(C)c(=O)[nH]1)c1ccccc1 (configuration not stated) | . | . | . | . | . | .
CCOC(=O)C1=C(CSc2nc(-c3ccccc3)ccc2C#N)OC(N)=C(C#N)C1c1ccc(OC)cc1 (configuration not stated) | . | . | . | . | . | .
COC(=O)c1ccc(C)c(NS(=O)(=O)c2ccc(OC)cc2)c1 | . | . | 37 | . | . | .
COc1ccc(-c2nc(C(N)=O)c3[nH]c(=O)n(-c4ccccc4OC)c3n2)c(OC)c1 | . | . | 31 | . | . | .
COC(=O)c1[nH]c2cc(OC)ccc2c1NC(=O)CCN1CCSCC1 | . | . | . | . | . | .
CCOC(=O)C1=C(C)N=c2s/c(=C\c3ccncc3)c(=O)n2C1c1ccc2c(c1)OCO2 (configuration not stated) | . | . | 3.0 | . | . | .
CN(C)CCCN1C(=O)c2oc3ccc(Cl)cc3c(=O)c2C1c1cccnc1 (configuration not stated) | . | . | . | . | . | .
CC(C)CCn1cnc2c(c1=O)c1nc3ccccc3nc1n2Cc1ccc2c(c1)OCO2 | . | . | 30 | . | . | .
Cc1cc2nc(-c3cccnc3SCC(=O)NCc3ccco3)[nH]c2cc1C | . | . | . | 60 | . | 69[fluorescence artefact?]
COC(=O)c1ccc(CSc2nc3c(cnn3-c3ccc(C)cc3)c(=O)[nH]2)o1 | . | 29 | 20 | . | . | .
SMILES | ERa SRC1 pot | HUVEC prolif 384 | H69AR inhibit | ERb coact inh | Lung fibro prol | ERa coact inh
CCc1ccccc1NC(=O)c1cc(C2CC2)on1 | . | . | . | . | . | .
COc1cc2c3nnc(-c4ccc(F)cc4)c-3cn(Cc3ccc(F)cc3)c2cc1OC | 481.1[fluorescence artefact?] | 2.6 | -0.4 | . | 10.2 | .
Cn1nc(-c2ccc(C(=O)Nc3cccc(Cl)c3)cc2)c2ccccc2c1=O | 261 | . | 4.3 | . | . | .
Cc1ccc(C)c(C(=O)Cn2ncc(Cl)c(Cl)c2=O)c1 | . | 2.2 | 0.4 | . | 2.1 | .
Cc1ccc(-n2ncc3c(=O)[nH]c(SC(C)C)nc32)cc1 | . | . | . | . | . | .
O=C(CSc1nnc(Nc2ccccc2)s1)NCc1ccco1 | . | . | . | . | . | .
